The text below walks through data of ChEMBL document CHEMBL2417429, “Direct and nitroxyl (HNO)-mediated reactions of acyloxy nitroso compounds with the thiol-containing proteins glyceraldehyde 3-phosphate dehydrogenase and alkyl hydroperoxide reductase subunit C” (J Med Chem, 2013).

pIC50: −log10 of the molar value. Where a name gives a salt, the structure may show the parent alone. Activity calls are given as the source filed them. No cut-off for these calls is given here.

Data set [1] in a line: Binding affinity to alkyl hydroperoxide reductase subunit C C165S mutant (unknown origin) assessed as formation of sulfinic acid of Cys46 of peptide D41 to G51 by LC-MS analysis. An outline of the steps:
(§1)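 AhpC C165S pre-reduced with DTT 30 min, desalted on spin column, concentration by A280 (ε 23400 M−1 cm−1). Protein (50 μM) treated with HNO donor (1, 5, 10, 50 equiv) in 0.1 M Tris pH 7.6, room temperature, 60 min; desalted into 25 mM ammonium bicarbonate pH 7.75. Asp-N digest (20:1 w/w, 37 °C, 12−16 h). LC-MS of D41−G51 peptide on high-resolution Orbitrap, positive ion mode.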

A short description of data set [2]: Binding affinity to alkyl hydroperoxide reductase subunit C C165S mutant (unknown origin) assessed as unreacted thiol in peptide D41 to G51 by LC-MS analysis. An outline of the steps: as §1
Data set [3] is described as follows: Binding affinity to alkyl hydroperoxide reductase subunit C C165S mutant peptide D41 to G51 (unknown origin) assessed as sulfinic acid or sulfinamide modification by MALDI-TOF MS. An outline of the steps:
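Pre-reduced, desalted AhpC C165S (50 μM) incubated with HNO donor (1, 5, 10, 50 equiv) in 0.1 M Tris pH 7.6, 60 min at room temperature. Buffer exchanged into ammonium bicarbonate, then Asp-N digest (20:1 w/w, 37 °C, 12−16 h). Digest mixed 1:1 with dihydroxybenzoic acid matrix; D41−G51 peptide mass read by MALDI-TOF.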

Data set [4] addresses Glyceraldehyde-3-phosphate dehydrogenase (Oryctolagus cuniculus) (UniProt P46406). Kind of data set: Binding affinity to rabbit muscle GAPDH peptide V232 to R245 assessed as formation of sulfinic acid of Cys244 by LC-MS analysis. A digest of the protocol:
(§2)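 GAPDH from rabbit muscle, untreated or donor-treated, digested with trypsin (monomer:trypsin 20:1 w/w) in 50 mM Tris-HCl, 37 °C, 12−16 h; quenched by freezing. 10 μM digest in 1:1 2% formic acid/methanol run by LC-MS on a high-resolution Orbitrap in positive ion mode; tryptic peptides identified by m/z.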

Data set [5] shares this target. Kind of data set: Binding affinity to rabbit muscle GAPDH tryptic peptide I143 to K159 assessed as formation of disulfide bond by LC-MS analysis. A digest of the protocol: as §2
The target is the same in data set [6]. Kind of data set: Binding affinity to rabbit muscle GAPDH assessed as structural modifications at 5 mM after 60 mins by SDS-PAGE.
Data set [7] can be described thus: Binding affinity to alkyl hydroperoxide reductase subunit C C165S mutant (unknown origin) assessed as structural modifications by SDS-PAGE.
Data set [8] addresses Glyceraldehyde-3-phosphate dehydrogenase (Oryctolagus cuniculus) (UniProt P46406). Kind of data set: Reversible inhibition of rabbit muscle GAPDH assessed as residual enzyme activity at 1 uM after 60 mins followed by incubation with DTT by spectrophotometry relative to control. An outline of the steps:
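GAPDH (rabbit muscle) exposed to inhibitor for 60 min in 0.1 M phosphate pH 7.4 at 25 °C, then incubated with DTT (100 mM) for 60 min. Residual activity measured by NADH build-up at 340 nm after adding NAD+ and glyceraldehyde-3-phosphate, read each minute over 30 min; expressed as percent of control.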

For data set [9] the target is unchanged. Put plainly: (§3) Inhibition of rabbit muscle GAPDH assessed as residual enzyme activity after 60 mins by spectrophotometry. A digest of the protocol:
(§4)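 Rabbit muscle GAPDH incubated with donor (0.1, 0.5, 1, 5, 10, 100 μM) in 0.1 M sodium phosphate pH 7.4, 25 °C, 60 min. NAD+ and glyceraldehyde-3-phosphate then added in a sealed cuvette; NADH formation followed at 340 nm every minute for 30 min. Runs typically in triplicate, mean ± SE; IC50 from sigmoidal fit of percent-of-control activity.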

Data set [10] has as its target Glyceraldehyde-3-phosphate dehydrogenase (Oryctolagus cuniculus, UniProt P46406). The data set is described as §3. A digest of the protocol:
as §4

In data set [11] the target is Glyceraldehyde-3-phosphate dehydrogenase (Oryctolagus cuniculus) (UniProt P46406). Kind of data set: Binding affinity to rabbit muscle GAPDH assessed as structural modifications of Cys149, Cys153 and Cys244 at 5 mM after 60 mins by MALDI-TOF MS.
The target is the same in data set [12]. Put plainly: Residual activity of rabbit muscle GAPDH at 1 uM after 60 mins by spectrophotometry.
Data set [13] is described as follows: Binding affinity to alkyl hydroperoxide reductase subunit C C165S mutant (unknown origin) assessed as presence of S-nitrosated D41 to G51 peptide by LC-MS analysis. An outline of the steps: as §1
Data set [14] is described as follows: Binding affinity to alkyl hydroperoxide reductase subunit C C165S mutant (unknown origin) assessed as formation of sulfinic acid by LC-MS analysis. A digest of the protocol: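 AhpC C165S reduced with DTT, desalted by spin column, quantified at 280 nm; 50 μM protein incubated with compound (1, 5, 10, 50 equiv) in 0.1 M Tris pH 7.6, room temperature, 60 min; desalted into 25 mM ammonium bicarbonate, Asp-N digest (20:1 w/w, 37 °C, 12–16 h); Orbitrap LC-MS, 55 min gradient, positive ion.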

The target in data set [15] is Glyceraldehyde-3-phosphate dehydrogenase (Oryctolagus cuniculus) (UniProt P46406). Kind of data set: Binding affinity to rabbit muscle GAPDH peptide V232 to R245 assessed as formation of sulfinic acid and N-phenylsulfinamide by LC-MS analysis.
A short description of data set [16]: Half life of the compound in neutral buffer at 1 mM by stopped-flow UV-Vis spectrophotometry. The data set is classed as physicochemical. The note with it: 1000 µM.
The nature of data set [17]: Chemical stability of the compound in neutral buffer assessed as rate constant at 1 mM by stopped-flow UV-Vis spectrophotometry. The format is physicochemical. The note with it: 1000 µM.
The nature of data set [18]: Binding affinity to alkyl hydroperoxide reductase subunit C C165S mutant (unknown origin) assessed as formation of mixture of sulfinamide and sulfinic acid at Cys46 by LC-MS analysis. An outline of the steps: as §1
The nature of data set [19]: Binding affinity to alkyl hydroperoxide reductase subunit C C165S mutant (unknown origin) assessed as formation of sulfinamide and sulfinic acid by LC-MS analysis. A digest of the protocol:
as §1

Data set [20] has as its target Glyceraldehyde-3-phosphate dehydrogenase (Oryctolagus cuniculus) (UniProt P46406). Kind of data set: Binding affinity to rabbit muscle GAPDH peptide V232 to R245 assessed as formation of mixture of sulfinamide and sulfinic acid by LC-MS analysis. A digest of the protocol:
as §2

For data set [21] the target is unchanged. Put plainly: Binding affinity to rabbit muscle GAPDH peptide V232 to R245 assessed as formation of S-nitrosated peptide by LC-MS analysis.

Chain of Glyceraldehyde-3-phosphate dehydrogenase (P46406 whole entry): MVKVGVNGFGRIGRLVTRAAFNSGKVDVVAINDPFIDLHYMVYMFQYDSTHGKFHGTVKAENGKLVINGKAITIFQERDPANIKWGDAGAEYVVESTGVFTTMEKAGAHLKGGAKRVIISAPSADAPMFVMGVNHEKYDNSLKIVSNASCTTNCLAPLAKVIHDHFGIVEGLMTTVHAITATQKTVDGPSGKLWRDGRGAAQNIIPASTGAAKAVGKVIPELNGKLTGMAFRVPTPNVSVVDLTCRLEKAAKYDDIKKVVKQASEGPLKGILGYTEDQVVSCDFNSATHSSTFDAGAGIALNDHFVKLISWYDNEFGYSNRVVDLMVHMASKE
Chain of Glyceraldehyde-3-phosphate dehydrogenase (Oryctolagus cuniculus) (P46406 whole entry, looked up): as the sequence (P46406 whole entry) above

`CC(=O)OC1(N=O)CCCCC1` [1-NITROSOCYCLOHEXYL ACETATE]: the result in data set [1], in [3], in data set [4], in [5], in data set [7] and in [11] was Active. In addition, the result in [2] and in data set [6] was inactive. Besides, the Activity in data set [8] came out at 12%. In addition, the inhibition entry in data set [9] was “Dose-dependent effect”. Besides, in [10], the pIC50 is 6.70. The compound also came in with a residual activity in data set [12] of 5%.
Consider `N[C@@H](CCC(=O)N[C@@H](CSN=O)C(=O)NCC(=O)O)C(=O)O`, for which the result in data set [13] was Active.
Take `O=Nc1ccccc1`: the result in data set [14], in data set [15] and in data set [5] was Active.
The compound `O=NC1(OC(=O)C(F)(F)F)CCCCC1` [1-NITROSOCYCLOHEXYL TRIFLUOROACETATE] had a t1/2 in data set [16] of 0.121 s. For the same compound, the K in data set [17] stood at 5.74 s⁻¹. Also, the outcome in data set [18] and in [3] was Active. In data set [2], the result was inactive. Moreover, the pIC50 in data set [10] is 6.17. Moreover, the residual activity in [12] is 42%.
For `[O-][N+]([O-])=NO` [ANGELI'S SALT], the result in data set [19], in data set [3], in [5], in data set [20] and in data set [11] was Active. Also, the result in data set [2] and in data set [6] was inactive. The inhibition result in [9] is “Dose-dependent effect”. The negative-log IC50 (pIC50) in [10] was 6.40.
As to `CCN(CC)N(O)N=O`, the result in [13] and in data set [21] was Active.
Take `O=S(=O)(NO)c1ccccc1Br`: the outcome in data set [18], in data set [5] and in data set [20] was Active.
`CC(C)(C)C(=O)OC1(N=O)CCCCC1`: the result in data set [1], in [3], in [4], in [5] and in [11] was Active. Further, the result in [2] and in data set [6] was inactive. The Activity in data set [8] amounted to 88%. Besides, the inhibition result in [9] was “Dose-dependent effect”. The negative-log IC50 (pIC50) in data set [10] was 6.82. Also, the residual activity in data set [12] amounted to 76%.
